In ChEMBL document CHEMBL3297693, “Novel 3-arylfuran-2(5H)-one-fluoroquinolone hybrid: design, synthesis and evaluation as antibacterial agent” (Bioorg Med Chem, 2014):
In brackets after ≈: the same amount, converted by molar mass.

Key:
Staphylococcus aureus = experiment: Antimicrobial activity against […] Staphylococcus aureus ATCC 25923 after 8 to 10 hrs by MTT proliferation assay; type: functional
Summary of the method: (§1)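 Broth microdilution in LB medium in 96-well plates, inoculum about 10⁵ cfu/mL, serially diluted compounds, sterile medium as blank control. MTT (3 mg/mL in PBS) added, then 4–5 h at room temperature. Dye extracted with SDS lysis buffer (10% SDS, 5% isopropanol, pH about 3.5) for 8–10 h at room temperature. Absorbance read at 570 nm, control OD 1.0–2.0. MIC₅₀ reported.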

Bacillus subtilis = experiment: Antimicrobial activity against tetracycline-resistant Bacillus subtilis ATCC 6633 after 8 to 10 hrs by MTT proliferation assay; type: functional; summary of the method: as §1
Escherichia coli = experiment: Antimicrobial activity against multiple drug-resistant Escherichia coli ATCC 35218 after 8 to 10 hrs by MTT proliferation assay; type: functional; summary of the method: as §1
[1] = Inhibition of Staphylococcus aureus TyrRS expressed in Escherichia coli assessed as tRNA aminoacylation pre-incubated for 10 mins using Escherichia coli MRE600 tRNA and L-[ring-3,5-3H]tyrosine by liquid scintillation counting
Summary of the method: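 S. aureus TyrRS overexpressed in E. coli and purified to about 98% (SDS–PAGE). Enzyme (0.2 nM) preincubated with inhibitor range 10 min at room temperature, then prewarmed mix added at 37 °C. Aliquots quenched in cold 7% TCA, filtered, scintillation counted. Kept linear, under 50% tRNA acylation.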

DNA gyrase = DNA gyrase (Escherichia coli, UniProt P0AES4+P0AES6); experiment: Inhibition of Escherichia coli DNA gyrase assessed as reduction in enzyme-mediated DNA supercoiling using relaxed pBR322 substrate incubated for 60 mins by electrophoresis method; type: protein-complex assay

Row | SMILES | MIC50 (Staphylococcus aureus) [µg/mL] | MIC50 (Bacillus subtilis) [µg/mL] | MIC50 (Escherichia coli) [µg/mL] | IC50 [1] [nM] | IC50 (DNA gyrase) [nM]
1 | O=C1OCC(OCCN2CCN(c3cc4c(cc3F)c(=O)c(C(=O)O)cn4C3CC3)CC2)=C1c1ccc(Br)cc1 | 8.5 (≈ 13.9 µM) | 2.6 (≈ 4.25 µM) | 3.8 (≈ 6.2 µM) | – | –
2 | O=C1OCC(OCCN2CCN(c3cc4c(cc3F)c(=O)c(C(=O)O)cn4-c3ccc(F)cc3)CC2)=C1c1cccc(Br)c1 | 0.39 (≈ 0.585 µM) | 0.43 (≈ 0.645 µM) | 4.4 (≈ 6.6 µM) | – | –
3 | COc1ccc(C2=C(OCCN3CCN(c4cc5c(cc4F)c(=O)c(C(=O)O)cn5C4CC4)CC3)COC2=O)cc1 | 6.5 (≈ 11.5 µM) | 2.6 (≈ 4.61 µM) | 23.5 (≈ 41.7 µM) | – | –
4 | CCn1cc(C(=O)O)c(=O)c2cc(F)c(N3CCN(CCOC4=C(c5ccc(Cl)cc5)C(=O)OC4)CC3)nc21 | 24.9 (≈ 44.7 µM) | 13.2 (≈ 23.7 µM) | 9.6 (≈ 17.2 µM) | – | –
5 | O=C1OCC(OCCN2CCN(c3cc4c(cc3F)c(=O)c(C(=O)O)cn4C3CC3)CC2)=C1c1ccccc1F | 0.19 (≈ 0.344 µM) | 0.09 (≈ 0.163 µM) | 0.11 (≈ 0.199 µM) | 120 | 1150
6 | CCn1cc(C(=O)O)c(=O)c2cc(F)c(N3CCN(CCOC4=C(c5cccc(Br)c5)C(=O)OC4)CC3)nc21 | 13.1 (≈ 21.8 µM) | 4.7 (≈ 7.81 µM) | 12.2 (≈ 20.3 µM) | – | –
7 | CCn1cc(C(=O)O)c(=O)c2cc(F)c(N3CCN(CCOC4=C(c5ccc(Cl)cc5)C(=O)OC4)CC3)cc21 | 15.9 (≈ 28.6 µM) | 18.5 (≈ 33.3 µM) | 19.5 (≈ 35.1 µM) | – | –
8 | CCn1cc(C(=O)O)c(=O)c2cc(F)c(N3CCN(CCOC4=C(c5cccc(Cl)c5)C(=O)OC4)CC3)nc21 | 8.7 (≈ 15.6 µM) | 15.3 (≈ 27.5 µM) | 2.9 (≈ 5.21 µM) | – | –
9 | O=C1OCC(OCCN2CCN(c3cc4c(cc3F)c(=O)c(C(=O)O)cn4C3CC3)CC2)=C1c1ccc(Cl)cc1 | 0.49 (≈ 0.863 µM) | 0.16 (≈ 0.282 µM) | 1.3 (≈ 2.29 µM) | – | –
10 | CCn1cc(C(=O)O)c(=O)c2cc(F)c(N3CCN(CCOC4=C(c5ccccc5)C(=O)OC4)CC3)cc21 | 18.9 (≈ 36.2 µM) | 16.6 (≈ 31.8 µM) | > 25 | – | –
11 | Cc1ccc(C2=C(OCCN3CCN(c4cc5c(cc4F)c(=O)c(C(=O)O)cn5-c4ccc(F)cc4)CC3)COC2=O)cc1 | 0.45 (≈ 0.748 µM) | 0.82 (≈ 1.36 µM) | 2 (≈ 3.32 µM) | – | –
12 | CCn1cc(C(=O)O)c(=O)c2cc(F)c(N3CCN(CCOC4=C(c5ccccc5F)C(=O)OC4)CC3)nc21 | 2.6 (≈ 4.81 µM) | 1.6 (≈ 2.96 µM) | 2.6 (≈ 4.81 µM) | – | –
13 | O=C1OCC(OCCN2CCN(c3cc4c(cc3F)c(=O)c(C(=O)O)cn4-c3ccc(F)cc3)CC2)=C1c1ccccc1Cl | 0.25 (≈ 0.402 µM) | 0.37 (≈ 0.595 µM) | 0.72 (≈ 1.16 µM) | 6370 | 4050
14 | O=C1OCC(OCCN2CCN(c3cc4c(cc3F)c(=O)c(C(=O)O)cn4C3CC3)CC2)=C1c1ccccc1 | 0.64 (≈ 1.2 µM) | 0.23 (≈ 0.431 µM) | 1 (≈ 1.87 µM) | 7120 | 5770
15 | CCn1cc(C(=O)O)c(=O)c2cc(F)c(N3CCN(CCOC4=C(c5ccc(Br)cc5)C(=O)OC4)CC3)cc21 | 21.6 (≈ 36 µM) | > 25 | 13.5 (≈ 22.5 µM) | – | –
16 | O=C1OCC(OCCN2CCN(c3cc4c(cc3F)c(=O)c(C(=O)O)cn4-c3ccc(F)cc3)CC2)=C1c1cccc(Cl)c1 | 0.44 (≈ 0.707 µM) | 0.75 (≈ 1.21 µM) | 0.89 (≈ 1.43 µM) | – | –
17 | Cc1ccc(C2=C(OCCN3CCN(c4cc5c(cc4F)c(=O)c(C(=O)O)cn5C4CC4)CC3)COC2=O)cc1 | 0.53 (≈ 0.968 µM) | 0.39 (≈ 0.712 µM) | 1.9 (≈ 3.47 µM) | – | –
18 | O=C1OCC(OCCN2CCN(c3cc4c(cc3F)c(=O)c(C(=O)O)cn4-c3ccc(F)cc3)CC2)=C1c1ccccc1OCc1ccccc1 | 2.1 (≈ 3.03 µM) | 0.58 (≈ 0.836 µM) | 2.8 (≈ 4.04 µM) | – | –
19 | CCn1cc(C(=O)O)c(=O)c2cc(F)c(N3CCN(CCOC4=C(c5ccccc5Cl)C(=O)OC4)CC3)cc21 | 0.43 (≈ 0.773 µM) | 0.9 (≈ 1.62 µM) | 2.5 (≈ 4.5 µM) | – | –
20 | O=C1OCC(OCCN2CCN(c3cc4c(cc3F)c(=O)c(C(=O)O)cn4-c3ccc(F)cc3)CC2)=C1c1ccc(F)cc1 | 0.34 (≈ 0.561 µM) | 0.2 (≈ 0.33 µM) | 1.1 (≈ 1.82 µM) | – | –
21 | CCn1cc(C(=O)O)c(=O)c2cc(F)c(N3CCN(CCOC4=C(c5ccccc5)C(=O)OC4)CC3)nc21 | 6.8 (≈ 13 µM) | 12.6 (≈ 24.1 µM) | 5.6 (≈ 10.7 µM) | – | –
22 | O=C1OCC(OCCN2CCN(c3cc4c(cc3F)c(=O)c(C(=O)O)cn4-c3ccc(F)cc3)CC2)=C1c1ccccc1F | 0.21 (≈ 0.347 µM) | 0.2 (≈ 0.33 µM) | 0.67 (≈ 1.11 µM) | 2810 | 3690
23 | O=C1OCC(OCCN2CCN(c3cc4c(cc3F)c(=O)c(C(=O)O)cn4-c3ccc(F)cc3)CC2)=C1c1ccccc1 | 0.69 (≈ 1.17 µM) | 0.6 (≈ 1.02 µM) | 1.2 (≈ 2.04 µM) | – | –
24 | O=C1OCC(OCCN2CCN(c3cc4c(cc3F)c(=O)c(C(=O)O)cn4C3CC3)CC2)=C1c1ccc(F)cc1 | 0.24 (≈ 0.435 µM) | 0.16 (≈ 0.29 µM) | 0.37 (≈ 0.671 µM) | 1290 | 2840
25 | CCn1cc(C(=O)O)c(=O)c2cc(F)c(N3CCN(CCOC4=C(c5ccccc5F)C(=O)OC4)CC3)cc21 | 3.3 (≈ 6.12 µM) | 2.4 (≈ 4.45 µM) | 2.7 (≈ 5 µM) | – | –
26 | O=C(O)c1cn(C2CC2)c2cc(N3CCNCC3)c(F)cc2c1=O [CIPROFLOXACIN] | 6.82 (≈ 20.6 µM) | 2.7 (≈ 8.15 µM) | 5.65 (≈ 17.1 µM) | – | –
27 | O=C1OCC(OCCN2CCOCC2)=C1c1ccc(O)cc1 | – | – | – | 100 | –
28 | O=C1OCC(OCCN2CCN(c3cc4c(cc3F)c(=O)c(C(=O)O)cn4-c3ccc(F)cc3)CC2)=C1c1ccc(Cl)cc1 | 7.8 (≈ 12.5 µM) | 0.51 (≈ 0.82 µM) | 1.7 (≈ 2.73 µM) | – | –
29 | O=C1OCC(OCCN2CCN(c3cc4c(cc3F)c(=O)c(C(=O)O)cn4-c3ccc(F)cc3)CC2)=C1c1ccc(Br)cc1 | 11.1 (≈ 16.7 µM) | 2.9 (≈ 4.35 µM) | 4.2 (≈ 6.3 µM) | – | –
